Data as given in ChEMBL document CHEMBL5385915 (J Med Chem, 2024).
In brackets after ≈: the same amount, converted by molar mass. Activity calls are given as the source filed them. No cut-off for these calls is given here.

Experiments:
[1] = tested on: Mycolicibacterium smegmatis; experiment: Antimycobacterial activity against Mycobacterium smegmatis MC(2)155 assessed as reduction in microbial growth incubated for 24 hrs by resazurin dye based assay; format: functional
[2] = Lipophilicity, log P of the compound; format: physicochemical; details: octanol/water
[3] = Metabolic stability in mouse hepatocyte assessed as intrinsic clearance measured upto 60 mins […] by LC-MS/MS analysis; format: ADME, cell-based; details: hepatocytes, 1 h
Outline: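 Mouse hepatocytes at 0.5 × 10^6 cells/mL incubated with 1 μM compound at 37 °C, sampled at 0, 10, 20, 30, 45 and 60 min. Disappearance with and without hepatocytes measured by LC-MS/MS; output is mean CLint and t1/2. Duplicate per compound, with up to three species-specific controls.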

[4] = tested on: Mycobacterium tuberculosis; experiment: Bactericidal activity against Mycobacterium tuberculosis H37Rv incubated for 6 to 10 days by time kill assay; format: functional, organism-based; details: dose <= 96.0 µM, time 6-10 day
Outline: (§1)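 Time-kill: 2-fold dilutions 96–3 μM in CMM MOD2, 0.1% DMSO vehicle; start 1×10^6 CFU/mL, 37 °C, 200 rpm; sampled days 0, 2, 6, 10, 14; 10-fold dilutions spotted in triplicate on 7H10, counted after 3 weeks; three biological repeats; factorial ANOVA with Tukey post hoc.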

[5] = tested on: Mycobacterium tuberculosis; experiment: Bactericidal activity against Mycobacterium tuberculosis H37Rv assessed as reduction in bacterial count at […] uM incubated for 6 days by time kill assay; format: functional; details: time 6 day; outline: as §1
[6] = tested on: Mycobacterium tuberculosis; experiment: Bactericidal activity against Mycobacterium tuberculosis H37Rv assessed as reduction in bacterial count at […] uM incubated for 14 days by time kill assay; format: functional; details: time 14 day; outline: as §1
[7] = tested on: Mycobacterium tuberculosis; experiment: Bactericidal activity against Mycobacterium tuberculosis H37Rv assessed as reduction in viable count at 96 uM incubated for 6 days by CV-AM staining based flow cytometry analysis; format: functional; details: time 6 day
Outline: (§2)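 H37Rv from time-kill wells (3–96 μM, 0.1% DMSO vehicle) at each time point, stained in quadruplicate 1 h, 37 °C, dark with 20 μM CV-AM and/or 20 μM Sytox Green; fixed 4% formaldehyde 1 h; flow cytometry (405/488 nm lasers); singlets gated by FSC area/height, quadrant gates P1–P4.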

[8] = tested on: Mycobacterium tuberculosis; experiment: Bactericidal activity against Mycobacterium tuberculosis H37Rv assessed as reduction in viable count at 96 uM incubated for 10 days by CV-AM staining based flow cytometry analysis; format: functional; details: time 10 day; outline: as §2
[9] = tested on: Mycobacterium tuberculosis; experiment: Bactericidal activity against Mycobacterium tuberculosis H37Rv assessed as reduction in viable count at 96 uM incubated for 14 days by CV-AM staining based flow cytometry analysis; format: functional; details: time 14 day; outline: as §2
[10] = tested on: Mycobacterium tuberculosis; experiment: Bactericidal activity against Mycobacterium tuberculosis H37Rv assessed as reduction in viable count at 96 uM incubated for 14 days by sytox green staining based flow cytometry analysis; format: functional, organism-based; details: time 14.0 day; outline: as §2
[11] = tested on: Mycobacterium tuberculosis; experiment: Bactericidal activity against Mycobacterium tuberculosis H37Rv assessed as reduction in viable count at 48 uM incubated for 6 days by sytox green staining based flow cytometry analysis; format: functional; details: time 6 day; outline: as §2
[12] = tested on: Mycobacterium tuberculosis; experiment: Bactericidal activity against Mycobacterium tuberculosis H37Rv assessed as reduction in viable count at 48 uM incubated for 14 days by sytox green staining based flow cytometry analysis; format: functional; details: time 14 day; outline: as §2
[13] = tested on: Mycolicibacterium smegmatis; experiment: Inhibition of macromolecule biosynthesis in Mycobacterium smegmatis assessed as reduction in incorporation of [3H]-thymidine in DNA at 0.75 times MIC incubated for 36 hrs; format: functional, organism-based
[14] = tested on: Mycolicibacterium smegmatis; experiment: Inhibition of macromolecule biosynthesis in Mycobacterium smegmatis assessed as reduction in incorporation of [3H]-uridine in RNA at 0.75 times MIC incubated for 36 hrs; format: functional, organism-based
[15] = tested on: Mycolicibacterium smegmatis; experiment: Inhibition of macromolecule biosynthesis in Mycobacterium smegmatis assessed as reduction in incorporation of [3H]-leucine in protein at 0.75 times MIC incubated for 36 hrs; format: functional, organism-based
[16] = tested on: Mycolicibacterium smegmatis; experiment: Inhibition of macromolecule biosynthesis in Mycobacterium smegmatis assessed as reduction in incorporation of [3H]-diaminopimelic acid in peptidoglycan at 1 times MIC incubated for 6 hrs; format: functional, organism-based
[17] = tested on: Mycolicibacterium smegmatis; experiment: Inhibition of cell wall biosynthesis in Mycobacterium smegmatis assessed as reduction in trehalose monomycolate accumulation at 0.5 to 5 times MIC incubated for 6 hrs in presence of [14C]acetate by MPA staining based TLC analysis; format: functional, organism-based
[18] = tested on: Mycolicibacterium smegmatis; experiment: Inhibition of cell wall biosynthesis in Mycobacterium smegmatis assessed as reduction in trehalose dimycolate accumulation at 0.5 to 5 times MIC incubated for 6 hrs in presence of [14C]acetate by alpha-napthol staining based TLC analysis; format: functional, organism-based
[19] = tested on: Mycolicibacterium smegmatis; experiment: Inhibition of mycolic acid biosynthesis in Mycobacterium smegmatis at 5 times MIC incubated for 12 hrs in presence of [14C]acetate by TLC based autoradiography analysis; format: functional, organism-based
[20] = tested on: Corynebacterium glutamicum; experiment: Inhibition of mycolic acid biosynthesis in Corynebacterium glutamicum at 0.5 to 5 times MIC incubated for 6 hrs by TLC based autoradiography analysis; format: functional, organism-based
[21] = tested on: Corynebacterium glutamicum; experiment: Inhibition of mycolic acid biosynthesis in Corynebacterium glutamicum pks13 at 0.5 to 5 times MIC incubated for 6 hrs by TLC based autoradiography analysis; format: functional, organism-based
[22] = tested on: Corynebacterium glutamicum; experiment: Inhibition of mycolic acid biosynthesis in Corynebacterium glutamicum harboring MmpL3 at 0.5 to 5 times MIC incubated for 6 hrs by TLC based autoradiography analysis; format: functional, organism-based
[23] = tested on: Mycobacterium tuberculosis; experiment: Antitubercular activity against drug-sensitive Mycobacterium tuberculosis H37Rv pTYOK assessed as inhibition of bacterial growth measured upto 3 days by luminometer based analysis; format: functional; details: 72 h, time <= 3 day
[24] = tested on: Mycobacterium tuberculosis; experiment: Antitubercular activity against drug-sensitive Mycobacterium tuberculosis H37Rv assessed as inhibition of bacterial growth measured for 7 days by REMA analysis; format: functional; details: 168 h, time 7 day
Outline: (§3)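 REMA: 2-fold dilutions in CMM MOD2 medium, wells inoculated at 1×10^6 CFU/mL, 7 days at 37 °C with 200 rpm agitation; resazurin (0.02% w/v in PBS pH 7.4, 5% Tween 80) then 6 h at room temperature; OD570 vs vehicle; MIC99 by modified Gompertz function; three biological replicates.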

[25] = tested on: Mycobacterium tuberculosis; experiment: Antitubercular activity against Mycobacterium tuberculosis 1192/015 assessed as inhibition of bacterial growth measured for 7 days by REMA analysis; format: functional; details: 1192/015, 168 h, time 7 day; outline: as §3
[26] = Metabolic stability in mouse liver microsome assessed as intrinsic clearance measured upto 30 mins in presence of NADPH by LC-MS/MS analysis; format: ADME; details: liver microsomes, read-out: CLH
Outline: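 1 μM compound with 0.5 mg/mL mouse liver microsomes, with or without NADPH (1 mM), 37 °C, sampled at 0, 5, 10, 15 and 30 min. Parent loss followed by LC-MS/MS, giving mean CLint and t1/2. Two replicates per compound; up to three species-specific control compounds included.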

[27] = Efflux ratio of permeability across basolateral to apical side over apical to basolateral side in human Caco-2 cells incubated for 2 hrs by LC-MS/MS analysis; format: ADME, cell-based

For `Brc1ccccc1CN1[C@H](CN2CCCC2)C[C@@H]1c1ccccc1` (racemic), the MIC99 [1] was 30.5 µM and the logP [2] was 4.84.

Work on `Clc1cc(Cl)cc([C@H]2C[C@@H](CN3CCCC3)N2Cc2ccccc2Br)c1` (racemic) yielded an MIC99 [1] of 14 µM and a logP [2] of 6.05.

For `COCCNC[C@@H]1C[C@H](c2ccc(OC(F)(F)F)cc2)N1Cc1ccccc1OC(F)(F)F` (racemic), the MIC99 [1] was 29 µM and the logP [2] was 6.1.

For `CNC[C@@H]1C[C@H](c2ccc(OC(F)(F)F)cc2)N1Cc1ccccc1OC(F)(F)F` (racemic), the logP [2] was 6.14, the “intrinsic clearance (CLint)” value [3] was under 60 µL/min/mg and the Activity [4] was “Dose-Dependent Effect”. For the same compound, the Activity [5] was 3.28 log10CFU/ml, the Activity [6] was 3.99 log10CFU/ml and the Activity [7] was 0.043%. The Activity [8] was 0.08%, the Activity [9] was 0.011% and the Activity [10] was “Active”. For the same compound, the Activity [11] was 0.027%, the Activity [12] was 0.068% and the inhibition [13] was “inactive”. For the same compound, the inhibition [14] was “inactive”, the inhibition [15] was “inactive” and the inhibition [16] was “Active”. For the same compound, the inhibition [17] was “Active”, the inhibition [18] was “Active” and the inhibition [19] was “Active”. For the same compound, the inhibition [20] was “Active”, the inhibition [21] was “Active” and the inhibition [22] was “Active”.

In the case of `C#CCNC[C@@H]1C[C@H](c2cc(Br)cc(Br)c2)N1Cc1ccccc1Br` (racemic), the MIC99 [1] is reported as 100 µM and the logP [2] is reported as 5.82.

`CC(C)NC[C@@H]1C[C@H](c2ccccc2)N1Cc1ccccc1OC(F)(F)F` (racemic) gave an MIC99 [1] of 87 µM and a logP [2] of 5.49.

For `FC(F)(F)c1cc([C@H]2C[C@@H](CN3CCCC3)N2Cc2ccccc2Br)cc(C(F)(F)F)c1` (racemic), the MIC99 [1] was 26 µM, the logP [2] was 6.6 and the MIC50 [23] was 6.9 µM (≈ 3.6 µg/mL). The MIC99 [24] was 3.3 µM (≈ 1.72 µg/mL), the MIC99 [25] was 19.1 µM (≈ 9.96 µg/mL) and the microsomal CLint [26] was over 150 µL/min/mg. The “intrinsic clearance (CLint)” value [3] was under 60 µL/min/mg, the efflux ratio at 2 h [27] was under 1 and the inhibition [21] was “Active”. For the same compound, the inhibition [22] was “Active”.

With `CN(C)C[C@@H]1C[C@H](c2cc(Br)cc(Br)c2)N1Cc1ccccc1Br` (racemic) the MIC99 [1] was 80 µM and the logP [2] was 5.97.
